pKd: −log10 of the molar value. Calls of active or inactive are those of the source. The calls are words filed in the database; no cut-off is given here.
Legend:
[1] = target: T1, Amyloid-beta precursor protein (Homo sapiens, UniProt P05067); assay: Binding affinity to Amyloid beta (1 to 42) aggregates (unknown origin)
In short: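 Fluorescence titration in which P14 (0–200 nM, in EtOH) was incubated with 5 μM Aβ42 aggregates for 30 min at room temperature. Read in a quartz cuvette at Ex 589 nm, Em 620 nm. Kd was obtained by nonlinear regression, one-site binding. n = 3; mean ± SD.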

[2] = target: T1, Amyloid-beta precursor protein; assay: Binding affinity to Amyloid beta (1 to 42) aggregates (unknown origin) assessed as fluorescent intensities measured after 30 mins by fluorescence spectrometry
In short: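 P14 (320 nM final, in EtOH) incubated 30 min at room temperature with 0, 2, 4, 6 or 8 μM Aβ42 aggregates. Aggregates were made by shaking 50 μM Aβ42 in 10 mM PBS pH 7.4 at 100 rpm, 37 °C, 24 h. Emission spectra recorded at 600–800 nm with excitation at 589 nm.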

Mus musculus [3] = assay: In vivo binding affinity Amyloid beta deposits in APP/PS1 transgenic mouse assessed as Increase in fluorescence intensity at 2 mg/kg, iv measured after 5 mins by IVIS Spectrum imaging based assay relative to wild type; format: functional, organism-based
In short: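 APP/PS1 and wild-type mice, 12 months old, heads shaved and anaesthetized with 1.5% isoflurane. Injected intravenously with 2 mg kg-1 in DMSO:Cremophor EL:0.9% saline = 5:10:85. Brain fluorescence was acquired sequentially by IVIS, with circular ROI analysis at 5 min. Ex 570 nm, Em Cy5.5. n = 3.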

Mus musculus [4] = assay: Anti-alzheimer activity against 5 month old 5 x FAD mouse assessed as average radiation efficiency at 30 mg/kg, po treated for 1 month; format: functional; settings: time 1 months, 730 h
In short: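 5×FAD and wild-type mice imaged by IVIS after a single intravenous injection of 2.0 mg kg-1. Imaging was done at 5 months, and again at 6 months after one month of oral treatment (30 mg kg-1) or vehicle. Ex 570 nm, Em 640 nm. Read-out is average radiation efficiency. n = 3 at 5 months, n = 4 at 6 months; mean ± SD.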

Mus musculus [5] = species: Mus musculus; assay: Antialzheimer activity in 12 month old APP/PS1 transgenic cognitive impairment mouse model assessed as shortening of latencies to reaching platform treated continuously and measured after 3 months by water maze test; format: functional, organism-based
In short: (§1)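 APP/PS1 mice and wild-type littermates given oral 10 mg kg-1 (PEG400:HS15:0.9% saline = 25:15:60) or vehicle from 9 to 12 months. Tested in an 80 × 50 cm passage water maze with one correct path. Training was 1-min free swims, with guidance to the platform on failure. After 4 trainings, wrong-path errors and latency to the platform were recorded. n = 6-10.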

Brain = assay: In vivo binding affinity Amyloid beta deposits in wild type mouse brain by fluorescence staining assay; format: functional, organism-based
In short: (§2)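 Frozen brain sections from perfused 12-month male APP/PS1 mice or wild-type mice. Sections were stained with ThS (10 mg mL-1), washed 3 times with 50% ethanol, then incubated with 100 μM compound for 20 min at room temperature. Confocal imaging: compound Ex 638/Em 650–700 nm, ThS Ex 488/Em 500–550 nm. n = 3.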

Cortical neurone [6] = assay: Neuroprotective effect against Amyloid-beta induced Sprague-Dawley rat primary cortical neurons assessed as cell viability after 9 days of pretreatment with Amyloid-beta followed by incubated with 5 uM compound for 24 hrs by MTT assay; format: functional, cell-based; settings: time 9.0 day
In short: (§3)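 Primary cortical neurons from newborn SD rat pups, cultured in neurobasal/B27 at 37 °C and used at day 9. Cells were exposed for 24 h to Aβ42 (1 μM final) premixed with compound at 0, 0.1, 0.25, 0.5, 1 or 5 μM final. MTT was then added for 4 h, formazan dissolved in DMSO and absorbance read at 490 nm. n = 3; mean ± SD.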

Cortical neurone [7] = assay: Cytotoxicity against Sprague-Dawley rat primary cortical neurons assessed as cell viability at 0.1 to 5 uM measured after 24 hrs by MTT assay; format: toxicity, cell-based; settings: dose 0.1-5 µM
[8] = target: T1, Amyloid-beta precursor protein; assay: Inhibition of amyloid beta 42 (unknown origin) aggregation assessed as fluorescence intensity at 0.1 equivalents measured for 24 hrs by ThT fluorescence assay
In short: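 Aβ42 monomer (50 μM) incubated 24 h at 37 °C with or without compound. ThT was then added from a 15 mM solution in 50 mM glycine-NaOH, and fluorescence read at Ex 425/Em 490 nm. n = 4; mean ± SD.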

Cortical neurone [9] = assay: Neuroprotective effect against Amyloid-beta induced Sprague-Dawley rat primary cortical neurons assessed as reversal of Amyloid beta-induced loss of MAP2 fluorescence signal at 1 uM by immunofluorescence staining based assay; format: functional, cell-based
In short: (§4)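 Primary rat cortical neurons exposed to Aβ42 with or without compound. Cells were fixed in 4% PFA and blocked with 3% BSA/0.01% Triton X-100 for 1 h. Staining was anti-MAP2 (1:200) overnight at 4 °C, then Alexa Fluor 488 secondary (1:500) for 1 h, with DAPI nuclear counterstain. MAP2 fluorescence was quantified. n = 3.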

Mus musculus [10] = species: Mus musculus; assay: Anti-alzheimer activity against 12 month old APP/PS1 transgenic mouse model assessed as decrease in amyloid beta plaques in brain cortex region treated continuously and measured after 3 months by ThS staining based immunofluorescence assay relative to control; format: functional, organism-based
In short: (§5)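 APP/PS1 mice dosed orally from 9 months of age for three months with 10 mg kg-1 in PEG400:HS15:0.9% saline = 25:15:60, or with vehicle alone. Wild-type mice were treated in parallel. ThS-stained plaques were counted by confocal imaging of hippocampus and cortex sections at 12 months. n = 3.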

Cortical neurone [11] = assay: Neuroprotective effect against Amyloid-beta induced Sprague-Dawley rat primary cortical neurons assessed as cell viability after 9 days of pretreatment with Amyloid-beta followed by incubated with 1 uM compound for 24 hrs by MTT assay; format: functional, cell-based; settings: time 9.0 day; in short: as §3
Cortical neurone [12] = assay: Neuroprotective effect against Amyloid-beta induced Sprague-Dawley rat primary cortical neurons assessed as reversal of Amyloid beta-induced loss of MAP2/DAPI fluorescence signal at 1 uM by immunofluorescence staining based assay; format: functional, cell-based; in short: as §4
Cerebral cortex = assay: In vivo binding affinity Amyloid beta deposits in APPswe/PSEN1dE9, APP/PS1 double transgenic mouse cerebral cortex assessed as red fluorescent spot; format: functional, organism-based; in short: as §2
[13] = target: T1, Amyloid-beta precursor protein; assay: Inhibition of amyloid beta 42 (unknown origin) aggregation assessed as reduction in amyloid fibrils density at 50 uM measured after 24 hrs incubation by transmission electron microscopy (TEM)
In short: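 Aβ42 (50 μM in water) mixed 1:1 with water or 100 μM compound, then shaken at 100 rpm, 37 °C, 24 h. Samples were adsorbed on carbon-coated copper grids, negatively stained with 7.5% uranium formate and imaged by TEM at 120 kV.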

Mus musculus [14] = species: Mus musculus; assay: Anti-alzheimer activity against 12 month old APP/PS1 transgenic mouse model assessed as decrease in amyloid beta plaques in brain hippocampus region treated continuously and measured after 3 months by ThS staining based immunofluorescence assay relative to control; format: functional, organism-based; in short: as §5
[15] = Solubility of the compound in water; format: physicochemical; settings: buffer
Hippocampus = assay: In vivo binding affinity Amyloid beta deposits in APPswe/PSEN1dE9, APP/PS1 double transgenic mouse hippocampus assessed as red fluorescent spot; format: functional, organism-based; in short: as §2
Mus musculus [16] = species: Mus musculus; assay: Anti-alzheimer activity against transgenic mouse model assessed as decrease in amyloid beta plaques in brain hippocampus region treated continuously and measured after 3 months by ThS staining based immunofluorescence assay relative to control
Mus musculus [17] = species: Mus musculus; assay: Antialzheimer activity in 12 month old APP/PS1 transgenic cognitive impairment mouse model assessed as reduction in error time in passage water maze treated continuously and measured after 3 months by passage water maze test; format: functional, organism-based; in short: as §1

T1 sequence (P05067 whole entry): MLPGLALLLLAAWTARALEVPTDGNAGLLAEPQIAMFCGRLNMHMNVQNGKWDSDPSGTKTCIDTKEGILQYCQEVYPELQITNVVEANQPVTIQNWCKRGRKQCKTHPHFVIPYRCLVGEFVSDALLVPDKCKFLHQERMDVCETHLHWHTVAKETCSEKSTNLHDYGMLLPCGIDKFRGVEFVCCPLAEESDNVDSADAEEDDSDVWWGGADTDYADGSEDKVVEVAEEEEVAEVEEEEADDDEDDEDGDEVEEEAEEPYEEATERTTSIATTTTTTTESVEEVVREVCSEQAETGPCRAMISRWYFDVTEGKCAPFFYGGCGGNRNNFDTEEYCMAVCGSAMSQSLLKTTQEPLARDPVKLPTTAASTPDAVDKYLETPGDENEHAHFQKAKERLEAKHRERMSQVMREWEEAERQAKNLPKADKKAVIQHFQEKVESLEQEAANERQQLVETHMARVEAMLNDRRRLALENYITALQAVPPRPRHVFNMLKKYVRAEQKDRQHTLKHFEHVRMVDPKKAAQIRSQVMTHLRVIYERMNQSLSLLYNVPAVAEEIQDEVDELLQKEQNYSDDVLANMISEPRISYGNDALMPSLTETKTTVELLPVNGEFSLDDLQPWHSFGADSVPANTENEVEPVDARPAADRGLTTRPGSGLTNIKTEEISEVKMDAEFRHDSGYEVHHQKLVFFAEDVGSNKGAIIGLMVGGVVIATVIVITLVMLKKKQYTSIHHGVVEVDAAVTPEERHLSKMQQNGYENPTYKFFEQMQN

| Structure (SMILES) | pKd [1] | pKd [2] | Activity (Mus musculus [3]) | Activity (Mus musculus [4]) | Activity (Mus musculus [5]) | Activity (Brain) | Activity (Cortical neurone [6]) | Activity (Cortical neurone [7]) | inhibition [8] | Activity (Cortical neurone [9]) | Activity (Mus musculus [10]) | Activity (Cortical neurone [11]) | Activity (Cortical neurone [12]) | Activity (Cerebral cortex) | inhibition [13] | Activity (Mus musculus [14]) | solubility [15] | Activity (Hippocampus) | Activity (Mus musculus [16]) | Activity (Mus musculus [17]) |
| --- | --- | --- | --- | --- | --- | --- | --- | --- | --- | --- | --- | --- | --- | --- | --- | --- | --- | --- | --- | --- |
| Cc1cc(/C=C/c2ccc(N(C)C)s2)n2c1C=C1C=CC=[N+]1[B-]2(F)F | 7.26 |  |  |  |  |  |  |  |  |  |  |  |  |  |  |  |  |  |  |  |
| CC1=CC(C)=[N+]2C1=C(CCCN1CCNc3ccccc31)c1c(C)cc(/C=C/c3ccc(N(C)C)s3)n1[B-]2(F)F |  | 7.57 |  |  |  |  |  |  |  |  |  |  |  |  |  |  |  |  |  |  |
| CC1=CC(C)=[N+]2C1=C(CCCO)c1c(C)cc(/C=C/c3cnc(N(C)C)s3)n1[B-]2(F)F |  | 7.11 | Active | 5.2 10^8(p/s/cm^2/sr)/(uW/cm^2) | Active | inactive | Active | Non-Toxic | Dose-Dependent Effect | Active | Active | Active | Active | Active | Active | Active | Soluble | Active | Active | Active |

From ChEMBL document CHEMBL5385974, “A novel BODIPY-based theranostic agent for in vivo fluorescence imaging of cerebral Aβ and ameliorating Aβ-associated disorders in Alzheimer's disease transgenic mice” (RSC Med Chem, 2024)
